Screens as filed in PubChem.
In the library only some 9.8% were active in any assay of this set; here they are far more common.
L major viab – Leishmania major promastigote growth inhibition, primary screen | AID 1063, 2008 | actives 9% (n = 200,000) | Leishmania major promastigotes, resazurin fluorescence viability | inhibition, % at 10 µM; in the data active means inhibition above about 50%;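 further: promastigotes grown with compound for 44 hours at 28 °C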
WT yeast gro inh – growth inhibition of WT strain, primary screen, mitochondrial fusion inhibitor project, WT and mutant strains, chemical genetic; mitochondrial fusion phenotypic screen; inhibition, % at 10 µM; actives 2.1% (n = 190,000); in the data active means inhibition above about 58%; tested in S. cerevisiae
Rad51 HR inh – human RAD51 strand exchange inhibitors, primary screen, biochemical, fluorescence; DNA repair protein RAD51 homolog 1 (Homo sapiens), Q06609; hRad51 DNA strand exchange, fluorescence dequenching; inhibition, % at 10 µM; actives 0.085% (n = 200,000);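 active means inhibition above 40% at the single screening dose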
Target sequence (Q06609 whole entry, looked up): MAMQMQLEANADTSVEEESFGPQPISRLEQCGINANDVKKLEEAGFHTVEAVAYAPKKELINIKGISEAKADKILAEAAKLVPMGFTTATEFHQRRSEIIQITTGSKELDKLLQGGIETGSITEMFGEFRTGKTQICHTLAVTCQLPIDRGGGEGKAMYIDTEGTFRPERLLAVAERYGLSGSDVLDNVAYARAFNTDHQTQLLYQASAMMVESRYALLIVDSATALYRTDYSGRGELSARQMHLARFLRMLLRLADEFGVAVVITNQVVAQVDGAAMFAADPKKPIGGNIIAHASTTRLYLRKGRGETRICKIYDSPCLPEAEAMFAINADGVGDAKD
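Material: hRad51 filaments on single-stranded DNA; Reagent: Donor/quencher-labelled 47-bp dsDNA substrate; Compound: 10 µM final, single point; Schedule: 37 °C 15-min filament assembly, 30-min compound preincubation, 15-min exchange; Technique: FRET fluorescence, excitation 485 nm, emission 520 nm; Benchmarks: control wells and blank wells on each plate.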
PMI activator – activators of human PMI, primary screen, biochemical, fluorescence intensity, near-Km mannose 6-phosphate; purified human PMI, coupled resazurin fluorescence, 20 min; active compounds read high; 1 = vehicle control, 0 substrate-free wells; activation factor at 20 µM; actives 0.005% (n = 190,000); AID 1214, 2008;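 active means activation factor of 2 or more at 20 µM, relative to plate controls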
PMI act hi M6P – human PMI activators, high substrate, primary screen, biochemical, fluorescence intensity, near-saturating mannose 6-phosphate; Mannose-6-phosphate isomerase (Homo sapiens), P34949; coupled PMI enzyme assay, resazurin fluorescence, 20 min; active compounds read high; 1 = untreated enzyme, 0 = substrate-free blank; activation factor at 20 µM; actives 0.34% (n = 190,000);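 active means activation factor of 2 or more at 20 µM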
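Material: human phosphomannose isomerase with PGI, G6PDH, diaphorase coupling enzymes. Quantity: 15 ng/mL PMI. Medium: HEPES pH 7.4 buffer with MgCl2 and Tween-20. Reagent: Near-saturating mannose-6-phosphate, 1.0 mM. Compound: 20 µM single dose. Times: enzyme reaction with compound 20 min at room temperature. Detection: resorufin fluorescence at Ex 544/Em 590 nm.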
m-calpain inh – inhibitors of pig calpain II, primary screen, biochemical, fluorogenic peptide substrate, 1536-well | inhibition, % at 16 µM | actives 0.37% (n = 220,000) | purified calpain II, 30 min;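 active means inhibition above about 50%, limit read from the data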
Large screens that a line does not name were inactive.

CC1CN(C(=O)COC(=O)c2ccc(N(C)C)cc2)CC(C)O1 (centres undefined)	none
COc1cc(/C=N\Nc2nc3ccccc3o2)cc(OC)c1OC	none
CC(C)OCCCNCC(O)c1ccccc1 (centres undefined)	none
O=C(COc1ccc(C(=O)c2ccccc2)cc1)NCC(=O)Nc1ccccc1Br	L major viab 62
CC(NC(=O)/C(=C/c1cccc([N+](=O)[O-])c1)NC(=O)c1ccco1)C(=O)O (centres undefined)	L major viab 55
NNC(=O)c1cc(-c2ccc(N)cc2)nc2ccc(Br)cc12	none (no result: L major viab, WT yeast gro inh, PMI activator, PMI act hi M6P)
Cc1ccc(C(=O)NCCSC2CCCCC2)cc1S(=O)(=O)Nc1ccccc1	L major viab 97.2
CC12CCC(C(=O)N(CC3CO3)C1=O)C2(C)C (centres undefined)	none
CC(C)N(CCNC(=O)c1oc(=O)c2ccccc2c1-c1ccccc1)Cc1ccco1	none
Cc1noc(C)c1S(=O)(=O)NCCN1CCN(c2ccccc2)CC1	none
Cc1ccc(CN2CCC(c3nc4ccc(Cl)cc4[nH]3)CC2)cc1	L major viab 92
Cc1ccc2[nH]c(=O)c(C(c3nnnn3C3CCCC3)N(Cc3cccnc3)Cc3ccco3)cc2c1 (centres undefined)	L major viab 85.0
CC(=O)c1cnn(-c2c(Cl)cc(Cl)cc2Cl)c1C	none (no result: L major viab, WT yeast gro inh, PMI activator, PMI act hi M6P)
CCOC(=O)N1CCC(N2CCN(CCC(C)C)C(CCO)C2)CC1 (centres undefined)	none
COc1ccc(/C=N/Nc2cc(C)nc(-n3nc(C)cc3C)n2)cc1	L major viab 96, WT yeast gro inh 60
O=S(=O)(Nc1cccc(-c2nnco2)c1)c1ccc(F)cc1F	none (no result: L major viab, WT yeast gro inh, PMI activator, PMI act hi M6P)
CCN1CCN(C(=O)c2cc3c(-c4ccc(Cl)cc4)nn(C)c3s2)CC1	L major viab 51.7
COC(=O)C1=C(C)Nc2sc(C(N)=O)c(N)c2C1c1ccncc1 (centres undefined)	none
Cc1ccc(NC(=O)Cc2c[nH]c3ccccc23)cc1S(=O)(=O)N1CCCCCC1	L major viab 92
Cc1ccc2cc(C(c3nnnn3C3CCCC3)N3CCN(c4ccccc4)CC3)c(=O)[nH]c2c1 (centres undefined)	L major viab 76
O=C(Cc1cn(Cc2cccc(Cl)c2)c2ccccc12)N1CCCC1	L major viab 99, m-calpain inh 52
COc1ccc(CNCCC(c2ccc(F)cc2)c2ccc(OC)cc2)cc1 (centres undefined)	L major viab 100
S=C(NCC1CCCO1)N1CCN(c2nc(-c3ccc(Cl)cc3)cs2)CC1 (centres undefined)	WT yeast gro inh 67 (no result: Rad51 HR inh)
CC1(C)CC(/C=C/c2ccccc2)=Nc2ccccc2N1	none (no result: L major viab, WT yeast gro inh, PMI activator, PMI act hi M6P)
CCOC(=O)c1cnc(-n2nc(C)cc2C)nc1NCc1ccccc1	L major viab 90, WT yeast gro inh 65
COc1ccc(CCN2C(=NC(=O)C(C)C)SC3CS(=O)(=O)CC32)cc1 (centres undefined)	none (no result: L major viab, WT yeast gro inh, Rad51 HR inh, PMI activator, PMI act hi M6P)
COc1ccc(CNC(=O)[C@H](C)[C@@H]2C[C@@]2(C)[C@@H](NC(=O)OCc2ccccc2)c2ccccc2)cc1OC	WT yeast gro inh 69
Cc1ccc(Cl)cc1N1CCN(C(=O)Cc2c(C(=O)O)[nH]c3ccccc23)CC1	none
O=C(N/N=C/C(Br)=C\c1ccccc1)c1ccc2nc[nH]c2c1	none
O=S(=O)(c1ccc(-c2csc(Nc3ccc(F)cc3)n2)cc1)N1CCCC1	L major viab 63.7
COC(=O)c1cc(=O)n(-c2ccc(F)cc2)c(=Nc2ccc(F)cc2)s1	L major viab 91.9
CCCN(CCC)S(=O)(=O)c1ccc(C(=O)NNc2nc(-c3ccccc3)c3cc(Br)ccc3n2)cc1	none
CCC(=O)N1CCN(c2cc(C)ccc2C)CC1	none
CC(C)c1cc(C(=O)N2CCCC(CCC(=O)NCc3ccccc3F)C2)n(C)n1 (centres undefined)	none
Cc1ccc(NS(=O)(=O)c2cc([N+](=O)[O-])ccc2N/N=C/c2sc(N3CCOCC3)nc2-c2ccccc2)c(C)c1	none (no result: L major viab, WT yeast gro inh, PMI activator, PMI act hi M6P)
O=C(Oc1c(CN2CCOCC2)cc(Cl)c2cccnc12)c1ccccc1F	L major viab 100.6
Cc1cc(NC(=S)Nc2cccnc2)ccc1Br	none
CC(=O)c1c(O)cc(C)n(-c2ccc(F)cc2)c1=O	none
O=C1c2ccccc2NC(c2ccc(Cl)cc2Cl)N1Cc1ccccc1 (centres undefined)	L major viab 82, WT yeast gro inh 81
c1ccc2c(N3CCCCC3)nc(N3CCOCC3)nc2c1	none
COc1ccccc1/C(C)=N/NC(=S)NCc1ccccc1	WT yeast gro inh 65
Cc1ccc(C(=O)N2CCN(c3cnn(C)c(=O)c3Cl)CC2)cc1	none
Cc1ccc(S(=O)(=O)N2CCN(C(=O)C3CCN(C(=O)c4ccccc4C)CC3)CC2)cc1C	none
COc1ccc2c(c1OC)C(=O)OC2n1c(O)c(N=NC(C)=O)c2ccccc21 (centres undefined)	none (no result: L major viab, WT yeast gro inh, PMI activator, PMI act hi M6P)
OCCCNCc1ccc(Cl)cc1Cl	none
Cc1nc2ccc(N=NC3=C(O)CCCC3=O)cc2s1	none
CN1CCC(Oc2ccc(Sc3ccccc3)cc2)CC1	L major viab 100.1
Cc1cccc(N2CCN(C(=O)CSc3ccsc3[N+](=O)[O-])CC2C)c1 (centres undefined)	L major viab 64
O=[N+]([O-])c1ncn(C23CC4CC(CC(C4)C2)C3)n1	none (no result: L major viab, WT yeast gro inh, Rad51 HR inh, PMI activator, PMI act hi M6P)
Cc1ccc(N2C(=O)c3ccccc3C2Nc2cccnc2)nc1 (centres undefined)	L major viab 69
CC(C)CC(=O)NC1(C(F)(F)F)C(=O)N(Cc2ccccc2)C2=C1C(=O)CC(C)(C)C2 (centres undefined)	none
N#CC1=C(N)NC(SCC(=O)Nc2ccccc2)=C(C#N)C12CCCCC2	L major viab 77
N/C(Cc1ccc(Cl)cc1Cl)=N\OC(=O)c1ccccc1F	WT yeast gro inh 97.1
C/C(N)=C(/C#N)C(=O)CSc1nc2scc(-c3ccc(F)cc3)c2c(=O)n1C	none
Cc1ccc(Cl)cc1N1CCN(C(=O)C2(S(=O)(=O)c3ccc(Cl)cc3)CC2)CC1	L major viab 97
CCN1CCN(c2cc(C)c3cc(NC(=O)c4ccc(OC)c(OC)c4)ccc3n2)CC1	L major viab 55.2
O=C(c1ccc2c3c(cccc13)CC2)C1CCCN(Cc2ccccn2)C1 (centres undefined)	L major viab 64
COc1ccc(N2CCN(C(=O)c3cc4c(-c5cccc(OC)c5)nn(C)c4s3)CC2)cc1	L major viab 61.9
CCOC(=O)C1=C(N)OC2=C(C(=O)CC(C)(C)C2)C1c1cccnc1 (centres undefined)	L major viab 78
CC1CN(Cc2ccccn2)CCC1=O (centres undefined)	L major viab 53
Cc1ccc(C2NC(=S)NC3=C2C(=O)CC(C)(C)C3)cc1 (centres undefined)	none
O=C(CN1CCCC1)NC12CC3CC(CC(C3)C1)C2	L major viab 51
OCCN1CCN(C2Cc3cc(Cl)ccc3Sc3ccc(Cl)cc32)CC1 (centres undefined) (tested in a mixture with another compound)	L major viab 55 (no result: Rad51 HR inh)
Cc1cccc(OCCNC(=O)c2cncc(Br)c2)c1	none
